In ChEMBL document CHEMBL1667795, “Phosphonic pseudopeptides as human neutrophil elastase inhibitors--a combinatorial approach” (Bioorg Med Chem, 2011):
The source made the active and inactive calls. No cut-off for these calls is given here.

Tests used:
A549 [1] = experiment: Cytotoxicity against human A549 cells at 125 to 500 uM after 48 hrs by MTT assay; type: functional
Outline: (§1)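 A549 lung cancer cells kept at 37 °C, 5% CO2, harvested by trypsinization and PBS wash. Seeded 1 × 10^4 cells/well, attached overnight, then 48 h with inhibitor diluted in medium from DMSO stocks; DMSO-only controls. MTT absorbance at 570 nm, growth as percent of untreated control, mean ± one SD.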

[2] = Inhibition of chymotrypsin at 2.5 uM after 30 mins relative to control
Outline: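 Suc-Ala-Ala-Pro-Phe-AMC then added, fluorescence read at Ex 350/Em 460 nm. Inhibition given as percent of enzyme activity relative to the control sample.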

[3] = Inhibition of trypsin at 2.5 uM after 30 mins relative to control
Outline: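 Trypsin (final 2.5 nM) preincubated 30 min at 37 °C with 2.5 µM inhibitor in 0.1 M HEPES, 0.01 M CaCl2, pH 7.5. Bzl-Arg-AFC added, fluorescence read at Ex 380/Em 505 nm. Percent inhibition relative to the control sample.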

A549 [4] = experiment: Cytotoxicity against human A549 cells at 250 uM after 48 hrs by MTT assay; type: functional; conditions: A549, 48 h; outline: as §1
[5] = Cytotoxicity against HGF at 500 uM after 48 hrs by MTT assay; type: cell-based; conditions: human
Outline: (§2)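 Human gingival fibroblasts isolated from healthy gingival biopsies, grown in DMEM with 10% FBS, glutamine and penicillin/streptomycin at 37 °C, 5% CO2. Seeded 1 × 10^4 cells/well, attached overnight, then exposed 48 h to inhibitor diluted in medium from DMSO stocks; DMSO-only controls. MTT read at 570 nm, viability expressed as percent of untreated control.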

[6] = target: T1, Neutrophil elastase (Homo sapiens) (UniProt P08246); experiment: Inhibition of human neutrophil elastase after 15 mins
T1 sequence (whole entry): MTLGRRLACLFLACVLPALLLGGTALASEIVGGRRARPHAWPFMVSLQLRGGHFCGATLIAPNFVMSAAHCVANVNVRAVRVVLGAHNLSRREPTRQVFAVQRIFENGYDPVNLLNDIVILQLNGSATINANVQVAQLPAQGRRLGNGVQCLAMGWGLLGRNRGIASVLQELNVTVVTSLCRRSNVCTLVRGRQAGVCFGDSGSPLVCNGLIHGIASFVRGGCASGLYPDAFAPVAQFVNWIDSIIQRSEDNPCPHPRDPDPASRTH

[7] = Cytotoxicity against HGF at 250 uM after 48 hrs by MTT assay; type: cell-based; conditions: human, HGF cells; read-out: INH; outline: as §2
A549 [8] = experiment: Cytotoxicity against human A549 cells at 500 uM after 48 hrs by MTT assay; type: functional; conditions: A549, 48 h; outline: as §1

| Compound | inhibition (INH) (A549 [1]) [%] | inhibition [2] | inhibition [3] | inhibition at 250 µM (A549 [4]) [%] | Activity [5] | kinact/Ki (second-order inactivation rate constant) [6] [M⁻¹ s⁻¹] | cytotoxicity at 48 h, 250 µM [7] [%] | inhibition at 500 µM (A549 [8]) [%] |
| --- | --- | --- | --- | --- | --- | --- | --- | --- |
| CCCCN(C(=O)CNC(=O)OCc1ccccc1)[C@@H](CCc1ccccc1)C(=O)N[C@H](C(C)C)P(=O)(Oc1ccc(SC)cc1)Oc1ccc(SC)cc1 | 50 | 15% | inactive | 70 | Toxic | 1420 | 10 |  |
| CSCC[C@H](NC(=O)OCc1ccccc1)C(=O)O[C@@H](CCc1ccccc1)C(=O)N[C@H](C(C)C)P(=O)(Oc1ccc(Cl)cc1)Oc1ccc(Cl)cc1 |  | inactive | inactive |  |  | 1620 |  |  |
| CSCC[C@H](NC(=O)OCc1ccccc1)C(=O)O[C@@H](CCc1ccccc1)C(=O)N[C@H](C(C)C)P(=O)(Oc1ccc(SC)cc1)Oc1ccc(SC)cc1 |  | inactive | inactive |  |  | 765 |  |  |
| CSCC[C@H](NC(=O)OCc1ccccc1)C(=O)O[C@H](C(=O)N[C@H](C(C)C)P(=O)(Oc1ccc(Cl)cc1)Oc1ccc(Cl)cc1)c1ccc([N+](=O)[O-])cc1 |  | inactive | inactive |  |  | 165 |  |  |
| CCCCCC(=O)N1CCN([C@H](C(=O)N[C@H](C(C)C)P(=O)(Oc2ccc(SC)cc2)Oc2ccc(SC)cc2)c2ccc(OC)c(OC)c2)CC1 |  | inactive | inactive |  |  | 125 |  |  |
| CSCC[C@H](NC(=O)OCc1ccccc1)C(=O)O[C@@H](CC(C)C)C(=O)N[C@H](C(C)C)P(=O)(Oc1ccc(SC)cc1)Oc1ccc(SC)cc1 |  | inactive | inactive |  |  | 4400 |  |  |
| CCCCCC(=O)N1CCN([C@H](C(=O)N[C@H](C(C)C)P(=O)(Oc2ccc(SC)cc2)Oc2ccc(SC)cc2)c2ccc([N+](=O)[O-])cc2)CC1 |  | inactive | inactive |  |  | 140 |  |  |
| CSCC[C@H](NC(=O)OCc1ccccc1)C(=O)O[C@@H](Cc1ccccc1)C(=O)N[C@H](C(C)C)P(=O)(Oc1ccc(SC)cc1)Oc1ccc(SC)cc1 |  | inactive | inactive |  |  | 605 |  |  |
| CSCC[C@H](NC(=O)OCc1ccccc1)C(=O)O[C@H](C(=O)N[C@H](C(C)C)P(=O)(Oc1ccc(SC)cc1)Oc1ccc(SC)cc1)C(C)C |  | 15% | inactive |  |  | 5050 |  |  |
| CSCC[C@H](NC(=O)OCc1ccccc1)C(=O)O[C@H](C(=O)N[C@H](C(C)C)P(=O)(Oc1ccc(SC)cc1)Oc1ccc(SC)cc1)c1ccc(F)cc1 |  | inactive | inactive |  |  | 4850 |  |  |
| CCCCN(C(=O)CNC(=O)OCc1ccccc1)[C@@H](Cc1ccccc1)C(=O)N[C@H](C(C)C)P(=O)(Oc1ccc(SC)cc1)Oc1ccc(SC)cc1 |  | 14% | inactive |  |  | 1360 |  |  |
| CSCC[C@H](NC(=O)OCc1ccccc1)C(=O)O[C@H](C(=O)N[C@H](C(C)C)P(=O)(Oc1ccc(Cl)cc1)Oc1ccc(Cl)cc1)C(C)C |  | 15% | inactive |  |  | 20500 |  |  |
| CSCC[C@H](NC(=O)OCc1ccccc1)C(=O)O[C@H](C(=O)N[C@H](C(C)C)P(=O)(Oc1ccc(Cl)cc1)Oc1ccc(Cl)cc1)c1ccc(F)cc1 |  | 16% | inactive |  |  | 215 |  |  |
| CCCCCC(=O)N1CCN([C@@H](CCSC)C(=O)N[C@H](C(C)C)P(=O)(Oc2ccc(SC)cc2)Oc2ccc(SC)cc2)CC1 |  |  | inactive |  |  | 140 |  |  |
| CCCCN(C(=O)CNC(=O)OCc1ccccc1)[C@H](C(=O)N[C@H](C(C)C)P(=O)(Oc1ccc(SC)cc1)Oc1ccc(SC)cc1)C(C)C |  | 8% | inactive |  |  | 495 |  |  |
| CCCCCC(=O)N1CCN([C@H](C(=O)N[C@H](C(C)C)P(=O)(Oc2ccc(SC)cc2)Oc2ccc(SC)cc2)c2ccc(F)cc2)CC1 |  | inactive | inactive |  |  | 330 |  |  |
| CSCC[C@H](NC(=O)OCc1ccccc1)C(=O)O[C@@H](CCSC)C(=O)N[C@H](C(C)C)P(=O)(Oc1ccc(Cl)cc1)Oc1ccc(Cl)cc1 |  | inactive | inactive | 25 |  | 40100 |  | 60 |
| CSCC[C@H](NC(=O)OCc1ccccc1)C(=O)O[C@@H](CCSC)C(=O)N[C@H](C(C)C)P(=O)(Oc1ccc(SC)cc1)Oc1ccc(SC)cc1 |  | 14% | inactive |  |  | 5900 |  |  |
| CSCC[C@H](NC(=O)OCc1ccccc1)C(=O)O[C@@H](CC(C)C)C(=O)N[C@H](C(C)C)P(=O)(Oc1ccc(Cl)cc1)Oc1ccc(Cl)cc1 |  | inactive | inactive |  |  | 7250 |  | 75 |
| COc1ccc([C@H](OC(=O)[C@H](CCSC)NC(=O)OCc2ccccc2)C(=O)N[C@H](C(C)C)P(=O)(Oc2ccc(SC)cc2)Oc2ccc(SC)cc2)cc1OC |  | 22% | inactive |  |  | 3800 |  |  |
| CSCC[C@H](NC(=O)OCc1ccccc1)C(=O)O[C@@H](Cc1ccccc1)C(=O)N[C@H](C(C)C)P(=O)(Oc1ccc(Cl)cc1)Oc1ccc(Cl)cc1 |  | inactive | inactive |  |  | 695 |  |  |
| COc1ccc([C@H](OC(=O)[C@H](CCSC)NC(=O)OCc2ccccc2)C(=O)N[C@H](C(C)C)P(=O)(Oc2ccc(Cl)cc2)Oc2ccc(Cl)cc2)cc1OC |  | 21% | inactive |  |  | 165 |  |  |
| CSCC[C@H](NC(=O)OCc1ccccc1)C(=O)O[C@H](C(=O)N[C@H](C(C)C)P(=O)(Oc1ccc(SC)cc1)Oc1ccc(SC)cc1)c1ccc([N+](=O)[O-])cc1 |  | inactive | inactive |  |  | 430 |  |  |
| CCCCN(C(=O)CNC(=O)OCc1ccccc1)[C@@H](CC(C)C)C(=O)N[C@H](C(C)C)P(=O)(Oc1ccc(SC)cc1)Oc1ccc(SC)cc1 |  | inactive | inactive |  |  | 145 |  |  |
